Measured values reported in ChEMBL document CHEMBL1629681 (Antimicrob Agents Chemother, 2010).

Assays:
Format in all cases: ADME, organism-based
[1] = Cmax in patient with end-stage renal failure undergoing hemodialysis at 4 mg/kg, iv after 2 hrs by LC/MS/MS analysis; set-up: dose 4 mg/kg, route intravenous; conditions: human, in vivo
Summary of the method: (§1)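 End-stage renal failure patients on 6-h Genius dialysis, hemodialysis or hemodiafiltration received a single 2-h iv infusion of 4 mg/kg. Venous plasma sampled before dosing and at 1, 2, 3, 4, 6 and 6.5 h from a site other than the infusion line, stored at −20°C. Quantified by LC-MS-MS against a 30 to 5,000 ng/ml calibration, analysed noncompartmentally.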

[2] = Cmax in patient with end-stage renal failure undergoing genius system-mediated dialysis at 4 mg/kg, iv after 2 hrs by LC/MS/MS analysis; set-up: dose 4 mg/kg, route intravenous; conditions: human, in vivo; summary of the method: as §1
[3] = Cmax in patient with end-stage renal failure undergoing hemodiafiltration at 4 mg/kg, iv after 2 hrs by LC/MS/MS analysis; set-up: dose 4 mg/kg, route intravenous; conditions: human, in vivo; summary of the method: as §1
[4] = Terminal half life in human with normal renal function; conditions: in vivo, read-out: beta t1/2 (converted)

C[C@@H](c1ncncc1F)[C@](O)(Cn1cncn1)c1ccc(F)cc1F [VORICONAZOLE]
Cmax [1]: 1700 ng/mL
Cmax [2]: 1800 ng/mL
Cmax [3]: 1900 ng/mL
half-life [4]: 7 h
